For assay [1], the system named is Jurkat. Description: Cell cycle arrest in human Jurkat cells assessed as accumulation at S phase at 1.25 uM after 24 hrs using propidium iodide staining by flow cytometry relative to control. Format: functional. The method, boiled down: (§1)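 Exponentially growing cells (5 × 10^5) exposed to graded compound levels, 0.312 to 5 μM, for 24 or 48 h; collected, fixed in ice-cold 70% ethanol, treated with lysis buffer containing RNase A and 0.1% Triton X-100, stained with propidium iodide; DNA content read by flow cytometry. Mean ± SEM of two independent experiments.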

Assay [2] concerns HeLa. The assay is described as follows: Cell cycle arrest in human HeLa cells assessed as reduction of cells at S phase at 1.25 uM after 24 hrs using propidium iodide staining by flow cytometry. It counts as functional, cell-based. The method, boiled down:
as §1

Assay [3] has as its system HeLa. Description: Induction of apoptosis in human HeLa cells assessed as caspase-3-mediated cleavage of PARP at 0.625 to 2.5 uM. It counts as functional, cell-based. Particulars: TDE = time-dependent effect. Summed up: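 Treated cells washed twice in ice-cold PBS, lysed 30 min on ice, lysate cleared at 15000×g, 4 °C, 10 min; protein by BCA. 20 μg per lane on SDS-PAGE (7.5–15%), PVDF transfer, overnight block at 4 °C; primary antibodies 2 h at room temperature, peroxidase secondaries 60 min, ECL detection; β-actin loading control.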

The subject of assay [4] is Jurkat. The assay is described as follows: Cell cycle arrest in human Jurkat cells assessed as hypodiploid peak at sub-G1 phase at 0.312 to 5 uM uM after 48 hrs using propidium iodide staining by flow cytometry. Format: functional, cell-based. Summed up: as §1
For assay [5], the system named is HeLa. The assay is described as follows: Induction of apoptosis in human HeLa cells assessed as necrotic cells at 1.25 uM after 24 hrs using FITC-conjugated annexin V and propidium iodide staining by flow cytometry assay (RVb = 1.9 %). Format: functional.
Assay [6] concerns HeLa. The assay is described as follows: Induction of apoptosis in human HeLa cells assessed as early apoptotic cells at 1.25 uM after 24 hrs using FITC-conjugated annexin V and propidium iodide staining by flow cytometry assay (RVb = 1.5 %). It counts as functional.
Assay [7] concerns HeLa. The assay is described as follows: Induction of apoptosis in human HeLa cells assessed as viable cells at 1.25 uM after 24 hrs using FITC-conjugated annexin V and propidium iodide staining by flow cytometry assay (RVb = 94.7 %). It counts as functional. The settings on record: read-out: Activity.
Assay [8] can be described thus: Inhibition of tubulin polymerization after 20 mins by turbidimetry.
The test system of assay [9] is HeLa. The assay is described as follows: Induction of apoptosis in human HeLa cells assessed as ROS production after 24 to 48 hrs using H2-DCFDA staining by flow cytometry. It counts as functional, cell-based. Summed up:
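ROS probe: after 24 or 48 h exposure, HeLa cells resuspended in HBSS with 0.1 μM H2DCFDA, incubated 30 min at 37 °C, spun and resuspended in HBSS; fluorescence recorded by flow cytometry, excitation 488 nm, emission 530 nm.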

Assay [10] deals with HeLa. The assay is described as follows: Induction of apoptosis in human HeLa cells assessed as early apoptotic cells at 5 uM after 24 hrs using FITC-conjugated annexin V and propidium iodide staining by flow cytometry assay (RVb = 1.5 %). Format: functional.
In assay [11] the test system is HeLa. The assay is described as follows: Induction of apoptosis in human HeLa cells assessed as late apoptotic cells at 0.62 uM after 24 hrs using FITC-conjugated annexin V and propidium iodide staining by flow cytometry assay (RVb = 1.9 %). It counts as functional.
Assay [12] has as its system HeLa. Description: Antiproliferative activity against human HeLa cells assessed as cell viability after 72 hrs by MTT assay. It counts as functional, cell-based. Summed up:
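A549 and HeLa cells grown in DMEM with 10% FBS and penicillin/streptomycin. Plated at 8 × 10^3 cells/well and held 18 h at 37 °C in 5% CO2. Medium replaced with compound in complete medium at varied concentrations for 72 h at 37 °C, then MTT read.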

Activity calls are given as the source filed them. The calls are words filed in the database; no cut-off is given here.

For the molecule `CCOc1ccc(Nc2c(C(=O)c3cc(OC)c(OC)c(OC)c3)sc3ccccc23)cc1`, the Activity in the assay with Jurkat [1] is 18%; in the assay with HeLa [3], “tde”; in the assay with HeLa [5], 13.4%; with HeLa [6], 6.8%; in the assay on HeLa [10], 7.2%; with HeLa [11] it was 14.4%. Moreover, the outcome in the assay on HeLa [2], with Jurkat [4] and in the assay on HeLa [9] was Active. Besides, in the assay with HeLa [7], the viability at 1.25 µM worked out at 63.7%. For the same molecule, the IC50 in assay [8] is 7.2 µM; in the assay with HeLa [12] it was 0.7 µM.

The values above are taken from ChEMBL document CHEMBL1629488, “Synthesis and biological evaluation of 2-(3',4',5'-trimethoxybenzoyl)-3-aryl/arylaminobenzo[b]thiophene derivatives as a novel class of antiproliferative agents” (Eur J Med Chem, 2010).
